mIAP inh: mouse IAP inhibition. purified mouse IAP, CDP-Star luminescence, 30 min. inhibition, % at 10 µM. hit rate 0.2% among 330,000. AID 2806;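 active means inhibition of at least 40% at 10 µM in the primary screen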
hIAP block: blocks human intestinal alkaline phosphatase; hit rate 0.12% among 330,000; inhibition, % at 10 µM; purified IAP, CDP-Star luminescence, 30 min; AID 2544;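 active means inhibition reaching a set limit with compound at 10 µM in the primary screen, cut at about 35% in these data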
Target sequence (P09923 whole entry, looked up): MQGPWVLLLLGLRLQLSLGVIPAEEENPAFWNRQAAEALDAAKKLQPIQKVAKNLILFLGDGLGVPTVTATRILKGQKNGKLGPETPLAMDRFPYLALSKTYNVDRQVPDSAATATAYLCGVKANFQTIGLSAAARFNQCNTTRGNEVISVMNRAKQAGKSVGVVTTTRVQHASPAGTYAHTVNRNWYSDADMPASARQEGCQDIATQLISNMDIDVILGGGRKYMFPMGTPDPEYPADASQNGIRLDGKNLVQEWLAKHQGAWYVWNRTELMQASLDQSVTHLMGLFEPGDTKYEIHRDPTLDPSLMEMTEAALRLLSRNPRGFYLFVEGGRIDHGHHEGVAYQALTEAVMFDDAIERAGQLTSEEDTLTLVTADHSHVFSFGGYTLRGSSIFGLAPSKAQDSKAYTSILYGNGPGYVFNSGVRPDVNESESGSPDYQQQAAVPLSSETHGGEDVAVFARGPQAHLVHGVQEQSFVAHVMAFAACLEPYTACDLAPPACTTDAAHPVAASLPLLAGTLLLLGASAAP
bIAP inhibitor: blocks bovine intestinal alkaline phosphatase activity. inhibition, % at 20 µM. AID 1019. purified bovine IAP, CDP-star luminescence, 30 min. 190,000 tested, under 10 active;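 active means over 50% inhibition of intestinal alkaline phosphatase at 20 µM in the single-dose screen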
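Assay system: bovine IAP enzyme; medium: DEA buffer 100 mM, pH 9.8, with MgCl2 1.0 mM, ZnCl2 0.02 mM; doses: 20 µM single dose; incubation: enzyme reaction for 30 min at room temperature; detection: CDP-star luminescence signal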
bIAP act: intestinal alkaline phosphatase (bovine) activation | purified bovine IAP, CDP-star luminescence, 30 min; stronger effect = higher value; fold of DMSO-control signal, blank-subtracted | activation factor at 20 µM | hit rate 0.17% among 200,000 | AID 1016;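 active means activation factor of 2 or more at 20 µM, a signal rise over negative controls twice the positive control's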
mIAP activ: increases mouse intestinal alkaline phosphatase activity; AID 2805; muIAP, CDP-Star luminescence, 30 min; stronger effect = higher value; 1 = vehicle-only enzyme signal, 0 = enzyme-free wells; hit rate 0.24% among 330,000; activation factor at 10 µM;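 active means activation factor of at least 2 at 20 µM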
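System: Mouse IAP enzyme | Also added: CDP-Star substrate | Dosing: Compounds dispensed in DMSO | Schedule: 30 min enzyme-substrate-compound incubation at room temperature | Technique: Chemiluminescence readout | Control set: DMSO-only wells and no-enzyme negative control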
hIAP act: increases human intestinal alkaline phosphatase activity; P09923; purified human IAP, CDP-Star luminescence, 30 min; stronger effect = higher value; 1 = vehicle-only enzyme, 0 = enzyme-free background; activation factor at 10 µM; hit rate 0.16% among 330,000;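 active means activation factor of the enzyme at least 2-fold when tested at 20 µM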
Hits are given with their value; – = inactive; · = not tested or not shown. A selection: hits, their analogues and other compounds. The true share with any hit is near 0.77%.

SMILES | mIAP inh | hIAP block | bIAP inhibitor | bIAP act | mIAP activ | hIAP act
COc1ccccc1Nc1nc(-c2cccs2)cs1 | 42.6 | – | – | – | – | –
COc1ccc(CNc2ccc(C)c(C)c2)cc1 | – | – | – | – | – | –
Fc1ccc(C2CC(c3cccs3)=NN2c2ccccc2)cc1 (configuration not stated) | – | – | – | – | 2.3 | –
CC[C@H](C)Cc1cn([C@@H](CCCCNC(=O)OC(C)(C)C)C(=O)NCCCCCCCCCCC(=O)N2CCN(C(=O)OC(C)(C)C)CC2)nn1 | – | – | · | · | 2.19 | –
CCNC(=S)NNC(=O)CSc1nc2ccccc2n1C | – | – | · | · | – | –
O=C(COC(=O)CNC(=O)c1ccc(Cl)cc1Cl)NC(=O)NC1CCCCC1 | – | – | · | · | – | –
O=C(Nc1ccc(F)cc1)Nc1ccccc1N1CCCCC1 | – | – | · | · | 2.6 | –
Cc1csc(NC(=O)C(Cc2ccccc2)n2cccc2)n1 (configuration not stated) | 43 | – | – | – | – | –
O=C(c1cccc(-c2ccccc2)c1)N1CC[C@@H](N2CCC(O)CC2)[C@H](O)C1 | – | – | · | · | – | –
Cc1cccc(NC(=S)NC(C)CCc2ccccc2)c1 (configuration not stated) | – | – | – | – | 2.2 | –
CS(=O)(=O)N1CCC(C(=O)Nc2cccc(F)c2)CC1 | – | – | · | · | – | –
C/C(=C\c1ccccc1)C(=O)Nc1ccc(Cl)cn1 | – | – | · | · | – | –
Cc1cccc(NC(=O)c2cc(-c3cc(C)c(C)cc3O)n[nH]2)c1 | – | – | · | · | – | –
Cc1nn(C)c(C)c1CNC(=O)Nc1cccc(Cl)c1 | – | – | – | – | – | –
COc1ccccc1CNC(=O)CSCc1cnn(-c2ccccc2)c1-n1cccc1 | – | – | – | 3.6 | – | –
COc1ccc(CNC(=O)C(C)n2ccc3cc(S(=O)(=O)N4CCCCCC4)ccc32)cc1 (configuration not stated) | – | – | · | · | 2.1 | –
CCN1C(=O)/C(=c2\o/c(=C3\C=Cc4ccccc4N3CC)c(=O)n2CC)SC1=S | · | · | – | – | · | ·
Cc1ccc(S(=O)(=O)NCC(=O)N/N=C/c2ccc(Cl)cc2Cl)cc1 | – | – | – | – | – | –
O=C(Nc1ncccn1)C1CCCCC1 | – | – | – | – | – | –
CCn1c2ccccc2c2cc(NC(=O)C3CCN(S(=O)(=O)c4cccs4)CC3)ccc21 | – | – | – | – | 2.96 | –
COc1ccc(CNC[C@@H](CCCCN(C)Cc2ccc(OC)cc2)N2C[C@H](c3ccccc3)N(CCc3ccc(Cl)c(Cl)c3)C(=O)C2=O)cc1 | – | – | – | 6.6 | – | –
CCn1c(NCc2cc(Br)ccc2NS(=O)(=O)c2ccc(C)cc2)nc2ccccc21 | – | – | – | – | 2.1 | –
O=C(Nc1cccc(Cl)c1)N1CCN2C(=O)c3ccccc3C12c1ccccc1 (configuration not stated) | – | – | – | – | 2.08 | –
NS(=O)(=O)c1ccc(-c2ccc(C=O)o2)cc1 | – | – | – | – | – | –
COC(=O)CN1C(=O)C(O)(CC(=O)c2ccccc2)c2ccccc21 (configuration not stated) | – | – | – | – | – | –
SMILES | mIAP inh | hIAP block | bIAP inhibitor | bIAP act | mIAP activ | hIAP act
Oc1ccccc1N=N/C(=N/Nc1ccccc1O)c1ccccc1 | – | – | · | · | – | –
CC1CCCCC1NC(=S)Nc1cccc(S(=O)(=O)N(C)C)c1 (configuration not stated) | – | – | – | – | 2.92 | –
O=C(NNC(=S)NCc1ccco1)c1ccc(Cl)s1 | – | – | – | – | – | –
COc1ccc(NC(=O)NCCCCc2ccccc2)cc1OC | – | – | · | · | – | –
O=C(COc1ccc([N+](=O)[O-])cc1)NNC(=O)Nc1ccccc1F | 44.3 | – | · | · | – | –
CCOC(=O)Cc1nc2nc(C)cc(C)n2n1 | – | – | – | – | – | –
O=C(CN1C(=O)NC2(CCc3ccccc32)C1=O)c1c[nH]c2ccccc12 (configuration not stated) | – | – | · | · | – | –
C[C@@H]1CN([C@@H](C)CO)C(=O)c2cc(NC(=O)Nc3ccc4c(c3)OCO4)ccc2O[C@H]1CN(C)S(=O)(=O)c1ccc(F)cc1 | – | – | · | · | 2.4 | –
O=C(NNC(=O)c1nn(-c2ccc(F)cc2)ccc1=O)c1ccc(Cl)cc1 | – | – | · | · | – | –
CCN1C(=O)/C(=C2\C=Cc3ccccc3N2CC)SC1=S | 41 | – | – | – | – | –
Cc1c(C(=O)NCc2ccc(S(N)(=O)=O)cc2)oc2ccc(Cl)cc12 | – | – | – | – | – | –
CCC(C)c1ccc(NC(=O)COC(=O)c2nc3nccc(C)n3n2)cc1 (configuration not stated) | – | – | – | – | – | –
CCC(NC(=S)NCc1ccc(F)cc1)c1ccc(C(C)C)cc1 (configuration not stated) | – | – | · | · | 4.15 | –
S=C(NCc1ccccc1)NC1CCCc2ccccc21 (configuration not stated) | – | – | – | – | 2.57 | –
O=C(Cc1cccs1)NCCSc1c(-c2ccc(Cl)cc2)[nH]c2ccccc12 | – | – | – | – | 2.5 | –
COc1cc([C@H]2c3[nH]c4ccccc4c3C[C@H]3C(=O)N4[C@@H](c5cc(OC)c(OC)c(OC)c5)c5[nH]c6ccccc6c5C[C@H]4C(=O)N23)cc(OC)c1OC | – | – | – | – | 3.8 | –
COc1ccc(Oc2cc(C(F)(F)F)nc(N(C)C)n2)cc1 | – | – | – | – | – | –
CCCC(=O)Nc1ccc(C(=O)COC(=O)c2cc(C)oc2C)cc1 | – | – | · | · | – | –
Cc1ccc(NC(=S)NC2CCCCC2)cc1S(=O)(=O)N(C)C | – | – | – | – | 2.36 | –
Cc1cc(O)c2c(c1)C(=O)c1cc(O)cc(O)c1C2=O | – | – | · | · | – | –
COc1ccc(OCC(O)Cn2c(=N)n(Cc3ccccc3)c3ccccc32)cc1 (configuration not stated) | – | – | – | 2.8 | – | –
CC(C)c1ccc(NC(=O)NC2(C(=O)NCc3cccnc3)CCCCC2)cc1 | – | – | · | · | – | –
O=C(O)CCCCCn1c(O)c(C=C2N=c3ccccc3=N2)sc1=S | 40.1 | – | – | – | – | –
CN1CCN(C(=O)C2=C[C@H](c3ccccc3)C[C@H](OCc3ccc(CO)cc3)O2)CC1 | – | – | – | – | – | –
CN(C(=O)c1ccncc1)c1ccccc1 | – | – | · | · | – | –
COc1ccc(S(=O)(=O)NCC(c2ccc(C)cc2)N2CCN(C)CC2)cc1 (configuration not stated) | – | – | · | · | – | –
COc1ccc(S(=O)(=O)N(C)C[C@H]2Oc3ccc(NC(=O)Cc4ccccc4)cc3C(=O)N([C@H](C)CO)C[C@@H]2C)cc1 | – | – | · | · | – | –
COc1ccc(-n2cc(CNCCc3cnc[nH]3)c(-c3cccc(F)c3)n2)cc1 | – | – | – | 2.9 | – | –
